# Results taken from ChEMBL document CHEMBL1131742, “Design of scytalone dehydratase inhibitors as rice blast fungicides: derivatives of norephedrine” (Bioorg Med Chem Lett, 1999).
# Experiments:
# Scytalone dehydratase = target: T1, Scytalone dehydratase (Magnaporthe oryzae (strain 70-15 / FGSC 8958) (Rice blast fungus)(Pyricularia oryzae), UniProt P56221); set-up: species or system Pyricularia grisea
# T1 sequence (P56221 whole entry): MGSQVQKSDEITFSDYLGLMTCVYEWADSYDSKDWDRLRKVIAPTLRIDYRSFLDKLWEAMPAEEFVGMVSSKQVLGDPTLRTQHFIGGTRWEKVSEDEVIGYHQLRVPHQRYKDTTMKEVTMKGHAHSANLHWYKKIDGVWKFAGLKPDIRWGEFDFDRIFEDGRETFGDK
# rice = test: Concentration that affords 90% control of blast disease on rice plants in greenhouse assay; type: functional
# Method in brief: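 Foliar greenhouse test on rice plants against blast disease; compounds applied over a range of concentrations, and the concentration giving 90% disease control was derived from the dose-response data.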
SMILES,Ki (Scytalone dehydratase),ED90 (rice)
C[C@@H](NC(=O)C(C#N)C1CC1)[C@@H](Oc1cc(F)ccc1F)c1ccccc1 (stereo partly drawn),0.014 nM,2 µg/mL
CC(C)C(C#N)C(=O)N[C@H](C)[C@@H](Oc1ccccc1C#N)c1ccccc1 (stereo partly drawn),0.038 nM,25 µg/mL
CCC(C#N)C(=O)N[C@H](C)[C@@H](Oc1ccccc1C#N)c1ccccc1 (stereo partly drawn),0.07 nM,10 µg/mL
C[C@H](COc1cc(F)ccc1F)NC(=O)[C@H](C#N)C(C)(C)C,0.02 nM,
CCC(C#N)C(=O)N[C@H](C)[C@@H](Oc1cc(F)ccc1C#N)c1ccccc1 (stereo partly drawn),0.021 nM,50 µg/mL
CCC(C#N)C(=O)N[C@H](C)[C@@H](Oc1cc(Br)ccc1C#N)c1ccccc1 (stereo partly drawn),0.034 nM,50 µg/mL
C[C@H](COc1cc(F)ccc1F)NC(=O)C(C#N)C(C)(C)C (stereo partly drawn),,6 µg/mL
CCC(C#N)C(=O)N[C@H](C)COc1cc(F)ccc1F (stereo partly drawn),5.5 nM,> 200 µg/mL
C[C@H](COc1cc(F)ccc1F)NC(=O)C(C#N)C1CC1 (stereo partly drawn),1.1 nM,50 µg/mL
C[C@@H](NC(=O)C(C#N)C(C)(C)C)[C@@H](Oc1ccccc1C#N)c1ccccc1 (stereo partly drawn),0.14 nM,200 µg/mL
CCC(C#N)C(=O)N[C@H](C)[C@@H](Oc1cc(Cl)ccc1C#N)c1ccccc1 (stereo partly drawn),0.031 nM,10 µg/mL
CC(C)C(C#N)C(=O)N[C@H](C)[C@@H](Oc1cc(F)ccc1C#N)c1ccccc1 (stereo partly drawn),0.034 nM,25 µg/mL
CCC(C#N)C(=O)N[C@H](C)[C@@H](Oc1cc(F)ccc1F)c1ccccc1 (stereo partly drawn),0.02 nM,2 µg/mL
CC(C)C(C#N)C(=O)N[C@H](C)COc1cc(F)ccc1F (stereo partly drawn),0.27 nM,10 µg/mL
CC(C)C(C#N)C(=O)N[C@H](C)[C@@H](Oc1cc(F)ccc1F)c1ccccc1 (stereo partly drawn),0.076 nM,100 µg/mL
